An excerpt weighted towards active compounds, which were near 4.1% of everything screened.
KCC2 mod: KCC2 (human) Cl- transport modulation; KCC2 cells, thallium flux FluoZin-2 fluorescence; actives 2.2% (n = 190,000); B-score of Tl+ flux slope (higher = more flux/activation; lower = inhibition) at 10 µM; Q9H2X9;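 active = thallium flux slope and its plate-corrected score both differing from the plate sample mean at a set confidence after two filtering rounds, in either direction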;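 note: slope of fluorescence scaled to starting intensity during 10 to 20 s after thallium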
KCNK9 block: blocks the human KCNK9 two-pore domain potassium channel; Q9NPC2; HEK293 KCNK9, FluxOR thallium flux fluorescence; hits give low values; B-score at 10 µM; actives 1.2% (n = 310,000);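 active = ratio B-score over 3 SD below the library mean, with starting fluorescence within 5 SD of its mean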;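 note: negative B-score means less thallium flux so channel inhibition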
hERG rescue: shields human hERG channel from block by proarrhythmic agents | activation (rescue from dofetilide block), less the hit threshold, % at 10 µM | AID 1511 | actives 0.51% (n = 310,000) | Q12809 | CHO-hERG, FluxOR thallium flux, dofetilide IC70 present;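 active = activation above the mean of controls blocked by dofetilide plus 5 SD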;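 note: thallium influx through hERG after potassium depolarization seen as dye fluorescence rise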
KCNQ1 inh: inhibitors of human KCNQ1 potassium channel. P51787. CHO-K1 KCNQ1, FluxOR thallium flux fluorescence; hits give high values. B-score at 10 µM. actives 1.3% (n = 310,000). AID 2642;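 active = compounds whose thallium flux B-score, printed positive for inhibition, exceeds three library SD while starting fluorescence stays within three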;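 note: channel opened by potassium depolarization with thallium stimulus after 20 min compound exposure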
KCNK3 block: human KCNK3 channel inhibition, primary screen | B-score at 10 µM | actives 0.84% (n = 340,000) | CHO-KCNK3 thallium flux, FluxOR fluorescence; hits give low values | AID 602410;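 active = B-score under library mean minus 4 SD, starting fluorescence ratio at most library mean plus 5 SD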;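 note: more negative B-score means stronger inhibition of thallium flux through KCNK3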
KCNQ1 act: potentiates or activates the human KCNQ1 potassium channel. P51787. CHO-K1 KCNQ1, thallium flux FluxOR fluorescence; hits give high values. B-score at 10 µM. actives 0.35% (n = 310,000);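 active = fluorescence ratio B-score, a plate-corrected score, at least three library SD, with initial intensity B-score within 5 SD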
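System: Stable KCNQ1 CHO-K1 line | Incubation: 90 min dye loading and 20 min compound exposure, both at room temperature | Measure: Ratio B score | Medium: Assay buffer for compound exposure, DMSO matched across wells | Compound dosing: Single-concentration screen | Probe or stimulus: K+/Tl+ depolarizing stimulus | Measured by: Kinetic FluxOR fluorescence, 10 s baseline plus 110 s post-stimulus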
Starred values were filed as active, the others as inactive; i = inactive; · = not tested or not shown.

SMILES | KCC2 mod | KCNK9 block | hERG rescue | KCNQ1 inh | KCNK3 block | KCNQ1 act
COc1nnc(-c2ccc(C)c(S(=O)(=O)NCC3CCCO3)c2)c2ccccc12 (stereo not given) | · | i | -7.8 | i | i | i
O=S(=O)(NCC(c1ccco1)N1CCCCC1)c1ccccc1C(F)(F)F (stereo not given) | · | · | · | · | i | ·
CCCCNC(=O)CSc1nc(Cc2ccccc2)nc2ccccc12 | · | i | -5.9 | i | i | i
CCOC(=O)c1ccc2c(c1)n(CCO)c(C)[n+]2CC | · | i | -8.3 | i | i | i
CC(=O)n1cc(N(C(=O)CCl)c2ccc([N+](=O)[O-])cc2)c2ccccc21 | -0.874 | i | -13.3 | 7* | i | i
CCCC[C@H]1COCCS(=O)(=O)N1Cc1ccccc1F | · | i | 2.0 | i | i | i
Cc1cc(-c2csc3nc[nH]c(=S)c23)cc(C)c1C | 85.1* | i | 8.1* | i | i | 45*
CSc1nnc(-c2sc3cc(Cl)ccc3c2Cl)n1C | -1.11 | i | -13.0 | i | i | i
O=c1nc(Nc2ccc([N+](=O)[O-])cc2)[nH]c(=O)[nH]1 | · | i | -2.3 | i | i | i
CCN(CC)S(=O)(=O)c1cccc(NC(=O)CCNC(=O)NC23CC4CC(CC(C4)C2)C3)c1 | · | i | -12.6 | 8* | i | i
O=C(NC(NC1CCS(=O)(=O)C1)C(Cl)(Cl)Cl)c1cccc(Cl)c1 (stereo not given) | · | i | -8.4 | i | i | i
CC(NC(=O)c1ccc(S(=O)(=O)Nc2ccccc2Cl)cc1)c1ccncc1 (stereo not given) | · | · | · | · | i | ·
O=C(COc1ccc(Cl)cc1)N(Cc1ccccc1)c1nc(-c2ccccc2)cs1 | 0.381 | i | -13.3 | i | i | i
c1ccc(Cn2ncc3c(N4CCCCC4)ncnc32)cc1 | -4.08* | i | -5.5 | i | i | i
CCCCOc1cccc(C(=O)NC(=S)Nc2ccc(Cl)c(C(=O)O)c2)c1 | -1.66 | i | -21.0 | i | i | i
Cc1ccc(C)c(OCCC(=O)OCC(=O)Nc2cc(S(=O)(=O)N3CCCCC3)ccc2C)c1 | · | · | · | · | -10.2* | ·
CCN(CC)CCNC(=O)c1cn(CCOC)c(=O)c2c1c1ccccc1n2C | · | i | -2.4 | i | i | i
COc1ccc(NC(=S)NCCC(c2ccccc2)c2ccccc2)c(OC)c1 | · | i | -10.9 | i | i | 29*
O=C(Nc1nnc(-c2ccc(Cl)cc2)o1)c1cccc(N2C(=O)CCC2=O)c1 | 17.4* | i | -0.9 | i | i | i
O=C(CSc1nnc(COc2ccc(F)cc2)o1)N1c2ccccc2CCc2ccccc21 | -0.77 | -13* | -9.7 | i | i | i
CCc1nnc(SCC(=O)Nc2ccccc2)nc1CC | 0.495 | i | 4.9* | i | i | i
COc1cc(C(=O)N2c3ccccc3CCC2C)cc(OC)c1OC (stereo not given) | · | i | -5.7 | i | i | i
OCCCNc1c2ccccc2nc2ccccc12 | · | i | -2.0 | i | i | i
CC(C)CCN1CCN(Cc2nc(-c3ccc(F)cc3)cs2)CC1CCO (stereo not given) | · | i | 7.1* | i | i | i
Cc1ccc(/C=C/C2=Cc3c(sc(NC(=O)CSc4n[nH]c(N)n4)c3C#N)C(C)(C)C2)o1 | 0.546 | i | -15.0 | 6* | · | i
SMILES | KCC2 mod | KCNK9 block | hERG rescue | KCNQ1 inh | KCNK3 block | KCNQ1 act
O=C(COc1ccccc1Cl)NC(=S)N1CCc2ccccc21 | 37.1* | i | -5.4 | i | i | i
O=C(c1cccc(C(F)(F)F)c1)C1CCCN(Cc2cccn2-c2ccccn2)C1 (stereo not given) | -0.123 | i | -18.7 | 8* | i | i
Cc1ccc2occ(/C=N/NC(=O)c3ccncc3)c(=O)c2c1 | · | i | -8.7 | i | i | i
CCCC1=Nc2cc(C(=O)N3CCN(c4ccccn4)CC3)ccc2Sc2ccc(C)cc21 | · | i | -19.4 | 7* | i | i
CCN(CC)CCNC(=O)c1ccc(NC(=O)c2cn(-c3ccccc3)nc2-c2cccs2)cc1 | -0.19 | i | -27.6 | 7* | i | i
O=C(NC(Cc1ccc(O)cc1)C(=O)N=Nc1c(O)[nH]c2ccccc12)c1ccccc1 (stereo not given) | · | · | · | · | i | ·
CCN(C(=O)c1ccco1)c1nc(CC(=O)Nc2ccc(Cl)cc2)cs1 | -2.22 | i | -0.1 | i | i | i
CCOC(=O)N1CCN(C(=O)c2cc3c(s2)-c2c(C)cccc2OC3)CC1 | · | i | -4.0 | i | i | i
O=C(COc1ccccc1Cl)NC(=S)Nc1ccccc1N1CCCC1 | · | -13.5* | 8.5* | i | i | 7*
C/C(=N\NC(=O)c1nnn(-c2nonc2N)c1CN(C)c1ccccc1)c1cccnc1 | · | i | -2.5 | i | i | i
C=CCNC(=S)Nc1sc2c(c1C(=O)OCC)CC(C)(CC)OC2 (stereo not given) | 22* | i | 9.4* | i | i | 22*
CN(C(=O)Cn1nc(C(=O)O)c2ccccc2c1=O)C1CCCCC1 | · | · | · | · | i | ·
CC(C)COc1ccc(S(=O)(=O)n2cc(F)c(=O)[nH]c2=O)cc1 | -0.59 | i | 5.0* | i | i | i
O=C1c2oc3ccc(F)cc3c(=O)c2C(c2ccc(F)cc2)N1CCCN1CCOCC1 (stereo not given) | 0.229 | i | -8.1 | i | i | i
CCC1(C)Cc2ccccc2-c2nc(NN)[nH]c(=O)c21 (stereo not given) | · | i | -9.7 | i | i | i
O=C(Nc1ccc(F)cc1F)c1cccn1-c1ncc(C(F)(F)F)cc1Cl | · | i | -9.3 | i | i | i
Cc1cccc(C)c1NC(=S)NC(=O)c1ccccc1F | 35.3* | i | -2.4 | i | i | i
Cc1ccc(-c2c3c([nH]c(=S)c2C#N)CCCC3)o1 | 24.4* | i | -0.4 | i | i | i
CCc1ccc(Nc2nc3ccccc3c(=O)s2)cc1 | 7.54* | i | -1.7 | i | i | i
COc1ccccc1OCC(=O)Nc1oc(-c2ccccc2)c(-c2ccccc2)c1C#N | -0.417 | · | · | · | -9.38* | ·
Cn1nc(C(C)(C)C)c([N+](=O)[O-])c1C(=O)Nc1ccccc1 | -1.04 | i | -9.8 | i | i | i
Cc1cc(Cl)ccc1NC(=S)NCCC(c1ccccc1)c1ccccc1 | · | i | -12.8 | 11* | i | i
COc1ccc(NC(=O)c2ccc(Cl)c(S(=O)(=O)N3CCc4ccccc4C3)c2)cn1 | -0.942 | i | -13.2 | i | -10.2* | i
O=S(=O)(Nc1cccc2ccccc12)c1ccccc1 | -0.277 | i | -10.3 | i | i | i
COC(=O)C1=C(CS(=O)(=O)c2cc(OC)ccc2OC)NC(=O)NC1c1ccc(O)c(OC)c1 (stereo not given) | · | i | -4.4 | i | i | i
Oc1ccc(Br)cc1/C=N/n1c(COc2ccccc2)n[nH]c1=S | · | i | -11.4 | i | i | i
Cc1ncc(CO)c(/C=N/NC(=S)Nc2cccc(Cl)c2)c1O | -1.63 | i | -30.9 | 6* | i | i

Bioassay records deposited in PubChem by several laboratories.
